The list is not random: actives were taken first. Their share in the collection is about 2.7%.
pPAFAH FP inh: inhibitors of human plasma PAF acetylhydrolase (pPAFAH). Q13093. recombinant pPAFAH, FP-rhodamine probe fluorescence polarization. inhibition, % at 3.39 µM. 330,000 compounds, 1.5% hits;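 active = inhibition above the mean inhibition across the screen plus 3 SD, cut at about 25% in these data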;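 also: inhibitors block binding of the rhodamine activity-based probe so polarization drops; 0% = enzyme with DMSO and 100% = wells lacking pPAFAH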
PAFAH2 FP inh: PAFAH2 (human) inhibition | 340,000 compounds, 0.99% hits | recombinant PAFAH2, FP-rhodamine activity probe, fluorescence polarization | inhibition, % at 3.39 µM | Q99487;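 active = inhibition above the mean over all tested compounds plus 3 SD, cut at about 30% in these data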;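 also: inhibitors block probe labeling of enzyme so polarization drops; 0% = enzyme with DMSO and 100% = wells lacking PAFAH2 protein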
PAFAH1B3 inh: PAFAH1B3 (human) inhibition. inhibition, % at 3.39 µM. 340,000 compounds, 0.28% hits. recombinant PAFAH1B3, FP-rhodamine probe, fluorescence polarization. Q15102;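 active = inhibition above the screen-wide average of all tested compounds plus 3 SD, cut at about 25% in these data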;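 also: 0% = enzyme with DMSO only and 100% = wells lacking PAFAH1B3 protein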
ARFGAP1 inhibitor: inhibitors of rat ARFGAP1; Q62848; Arfgap1-stimulated ARF1 GTP hydrolysis, GDP FP detection; inhibition, % at 16.5 µM; 360,000 compounds, 0.26% hits;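 active = inhibition above a per-plate limit, mean inhibition of low control wells plus 3 SD, cut at about 25% in these data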;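 also: 0% = DMSO wells with enzyme and 100% = wells lacking Arfgap1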
Target sequence (Q62848 1-136 limits assumed): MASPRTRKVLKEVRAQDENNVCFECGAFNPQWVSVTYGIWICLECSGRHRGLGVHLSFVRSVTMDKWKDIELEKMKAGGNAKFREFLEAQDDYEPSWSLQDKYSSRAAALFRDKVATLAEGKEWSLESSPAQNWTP
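Repeats: one replicate per compound; assay system: rat Arfgap1 catalytic domain, aa 1-136; times: enzyme reaction 120 min at 25 °C after 20 min preincubation; detection: FP of antibody-bound GDP Alexa 633 tracer, ex 620/em 688 nm; benchmarks: high control wells lacking Arfgap1, low control full reaction with DMSO; reagent: human ARF1(Δ1-17)-GTP substrate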
PAFAH1B2 FP inh: PAFAH1B2 (human) inhibition; recombinant PAFAH1B2, FP-rhodamine activity probe, fluorescence polarization; inhibition, % at 3.39 µM; AID 492953; P68402; 340,000 compounds, 1.2% hits;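 active = inhibition above the mean of all tested compounds plus 3 SD, cut at about 24% in these data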;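 also: 0% = enzyme with DMSO and 100% = wells lacking PAFAH1B2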
ASAP1 GAP inh: blocks human ASAP1-stimulated Arf1 GTP hydrolysis. AID 624377. 360,000 compounds, 0.19% hits. Q9ULH1. inhibition, % at 16.5 µM. GDP FP detection; in the data active = inhibition above about 25%;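 also: 0% = vehicle with enzyme and substrate and 100% = no enzyme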
Target sequence (Q9ULH1 325-724 limits assumed): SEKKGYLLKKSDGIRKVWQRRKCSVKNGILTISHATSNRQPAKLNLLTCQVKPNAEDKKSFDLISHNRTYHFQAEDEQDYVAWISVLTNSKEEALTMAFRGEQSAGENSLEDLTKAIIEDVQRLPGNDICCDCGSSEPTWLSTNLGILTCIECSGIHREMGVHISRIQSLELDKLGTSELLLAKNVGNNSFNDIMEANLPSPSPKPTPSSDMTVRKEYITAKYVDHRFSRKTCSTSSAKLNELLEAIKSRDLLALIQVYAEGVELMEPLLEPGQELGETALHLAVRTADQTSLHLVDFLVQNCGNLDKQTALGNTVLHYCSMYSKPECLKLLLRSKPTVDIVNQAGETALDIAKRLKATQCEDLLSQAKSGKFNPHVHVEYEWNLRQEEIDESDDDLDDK
An asterisk follows results filed as active; / = no result given.

SMILES	pPAFAH FP inh	PAFAH2 FP inh	PAFAH1B3 inh	ARFGAP1 inhibitor	PAFAH1B2 FP inh	ASAP1 GAP inh
CCOC(=O)C(CC(=O)O)=C(c1ccccc1)c1ccccc1	2	5	8	-3	32*	-2
CCc1cccc(NC(=O)c2ccc(NS(=O)(=O)c3c(C)noc3C)cc2)c1	29*	6	7	13	5	1
CC(=O)N(Cc1ccccc1)c1nccs1	/	/	/	3	/	0
CC(C)(C)C(=O)COC(=O)c1ccc(O)cc1	-6	-1	4	3	5	-7
Cc1noc(C)c1COc1ccccc1C(=O)NNC(=O)C(C)Oc1ccccc1F (stereo not drawn)	2	7	-2	1	0	8
Cc1cc(C)c(-n2c(C)cc(/C=C3/NC(=O)NC3=O)c2C)c(C)c1	27*	/	/	-10	/	11
N#CC(=C1C=CC(=NO)C(Cl)=C1)c1ccc(Cl)cc1	/	7	8	1	38*	-3
O=c1ccc2ccc(Oc3ccc([N+](=O)[O-])cc3Cl)cc2o1	30*	1	4	8	1	-19
CN(CC(=O)Nc1ccc(F)cc1)C(=O)COC(=O)c1cc(Br)c(Br)s1	/	18	10	-6	24*	-13
O=c1c2ccccc2ncn1CCCSc1ccccc1	4	-10	0	-12	13	-6
O=C(OCC(=O)N1CCC(Cc2ccccc2)CC1)c1ccc(O)cc1	/	/	/	3	/	-3
O=C(C(=O)N1CCN(S(=O)(=O)c2ccccc2)CC1)c1cccc(C(F)(F)F)c1	/	/	/	8	/	-10
COc1cc(C(C)=O)ccc1OCC(=O)NCC(c1ccc(F)cc1)N1CCOCC1 (stereo not drawn)	28*	8	2	-12	1	-23
NC(=NCCc1ccc(Cl)cc1)NS(=O)(=O)c1ccc(F)cc1	3	0	10	8	49*	-6
O=C(COC(=O)c1ccc(S(=O)(=O)N2CCCCC2)cc1)NCc1ccc(F)cc1	/	1	-15	-2	0	-12
CCn1c(CSc2nccn2C)nc2cc(C(=O)O)ccc21	25	25	15	/	30*	/
COC(=O)c1cc(S(=O)(=O)NCC2CCN(C(=O)C(=O)c3cccs3)CC2)cs1	/	/	/	-3	/	7
C[C@@H]1CN([C@@H](C)CO)C(=O)c2cc(C#CC3CCCCC3)cnc2O[C@@H]1CN(C)S(=O)(=O)c1ccc(F)cc1	/	/	/	3	/	0
Cc1ccc(CNC(=O)c2ccc3c(=O)c(O)c(-c4ccc(C)cc4)[nH]c3c2)cc1	27*	-22	11	0	8	-13
COc1ccccc1NC(=O)COC(=O)C12CC3CC(CC(Br)(C3)C1)C2	3	0	16	-2	30*	3
CC1(C)CC2CC(C)(CN2C(=O)COC(=O)c2ccccc2C(F)(F)F)C1 (stereo not drawn)	5	0	8	2	11	2
Nc1nc(-c2cccc(F)c2)cs1	-2	1	7	9	45*	-11
COc1cc(C2C(C#N)=C(N)Oc3c2ccc2ccccc32)ccc1OCC(=O)Nc1ccc(C)cc1 (stereo not drawn)	28*	-31	-17	9	-14	0
COc1ccc(NC(=O)CSc2nnc(CNC(=O)COc3ccc(Cl)cc3)o2)c(OC)c1	2	2	0	13	20	-10
Cc1cc[n+](C2=C([O-])c3ccccc3C(=O)/C2=N\S(=O)(=O)c2cccs2)cc1C	1	-7	-4	-6	-4	-6
SMILES	pPAFAH FP inh	PAFAH2 FP inh	PAFAH1B3 inh	ARFGAP1 inhibitor	PAFAH1B2 FP inh	ASAP1 GAP inh
CCS(=O)(=O)c1ccc(O)c(NC(=O)/C=C/c2ccc(Cl)cc2)c1	28*	66*	4	8	-4	-11
N#CC1(NC(=O)COC(=O)c2nc(Cl)ccc2Cl)CCCCC1	8	7	10	-2	11	-3
COC(=O)c1cc2c(c3c4cc(F)ccc4n(S(=O)(=O)c4cccc(C)c4)c13)C(=O)N(Cc1ccccc1OC)C2	/	/	/	1	/	-6
COC(=O)[C@H]1[C@@H](O)[C@@]2(O)c3c(OC)cc(OC)cc3O[C@@]2(c2ccc(OC)cc2)[C@@H]1c1ccc(F)cc1	/	/	/	1	/	1
CCCCC[C@@H]1C=C(C(=O)O)[C@H](c2cccc(C)c2)N1S(=O)(=O)c1ccc(C)cc1	1	11	5	-9	5	-6
C[C@H](CO)N1C[C@H](C)[C@@H](CN(C)C(=O)Nc2ccc(C(F)(F)F)cc2)Oc2ccc(NC(=O)Cc3ccccc3)cc2C1=O	16	-7	2	19	2	-13
Cc1ccc(S(=O)(=O)Nc2ccc3c(c2)nc(CCN2CCN(c4ccccn4)CC2)n3C)cc1	2	-5	1	5	12	6
Cc1ccc(S(=O)(=O)N2[C@@H](c3cccc(C)c3)C(C(=O)O)=C[C@H]2C(C)(C)C)cc1	1	5	0	0	31*	-5
C[C@H]1CN([C@@H](C)CO)C(=O)CCCn2nncc2CO[C@H]1CN(C)C(=O)Nc1cccc(Oc2ccccn2)c1	/	/	/	2	/	-4
CCCCCCCCN1C(=O)[C@H](CC(=O)N2CCCC2)C[C@@]2(C(=O)OC)CCCCC=C12	/	/	/	-2	/	0
COc1cc(CNc2ccc(N3CCCC3)cc2)ccc1OCc1ccccc1	29*	6	18	-31	2	-39
Cc1cc(NC(=O)CSCC(=O)N(C)Cc2ccc(Cl)c(Cl)c2)no1	-1	-5	1	8	0	0
NC(=O)c1sc2nc3c(c(-c4ccc(Cl)cc4)c2c1N)CCCC3	30*	7	7	-7	4	12
FC(F)(F)c1cccc(N2CCN(C(=S)NCC3CCCO3)CC2)c1 (stereo not drawn)	30*	3	7	-2	5	-3
Cc1ccc(Cl)cc1NC(=O)CSc1sc2c(O)cc(=O)[nH]c2c1C#N	20	9	18	-2	7	10
COc1ccc2c(c1OC)C(=O)OC2CC(=O)c1ccc(O)cc1 (stereo not drawn)	3	7	1	-1	-1	-3
O=[N+]([O-])c1cc(Cc2ccccc2)cc(C=Nc2ccc(N3CCOCC3)cc2)c1O	34*	5	8	/	25*	/
CC1CC(NC(=O)CCn2c(=O)oc3ccccc32)CC(C)(C)C1 (stereo not drawn)	3	44*	7	-8	38*	0
COc1cccc(C(=S)N2CCOCC2)c1OS(=O)(=O)c1ccc(Cl)cc1	27*	-2	11	-6	-3	5
COc1cc(/C=N/Nc2nc3c(c(=O)n(C)c(=O)n3C)n2Cc2ccccc2)ccc1OC(=O)c1ccco1	34*	2	15	10	0	6
CC(C1CC2CCC1C2)n1c(-c2ccco2)n[nH]c1=S (stereo not drawn)	5	10	4	-4	27*	-5
COc1ccccc1C/C(N)=N/OC(=O)c1ccc(C)c([N+](=O)[O-])c1	6	24	5	0	2	4
C#CCN1CC(COc2ccccc2)Oc2cccc(Oc3ccc(OC)cc3)c2S1(=O)=O (stereo not drawn)	/	/	/	7	/	9
COc1ccc(NC(=O)CSc2nnc(-c3cccs3)n2N)cc1S(N)(=O)=O	0	2	9	7	-1	6
O=C1CCN(S(=O)(=O)c2ccc(Cl)cc2)CC1	-1	6	7	-14	25*	-4
O=[N+]([O-])c1ccc(NCCCc2ccccc2)cc1	/	/	/	-14	/	-1

Screening data: PubChem, The Scripps Research Institute Molecular Screening Center
